For one series, the system named is human THP-1 cells. The experiment in a line: q-PCR of ISG15 and ISG56 gene expression in THP-1 cells. It counts as cell-based. As to conditions: 1 μM compound, 1000 U/mL IFN-α, 8 h, compared to vehicle.
For the next series, the system named is ISG15 in THP-1 cells. The experiment in a line: Immunoblot of IFN-α induced ISG15 protein expression. It counts as cell-based, human. The settings on record: 24 h. For orientation: Immunoblotting shows a protein as a band on a membrane.
Another series deals with THP-1 cells. The experiment in a line: MTT cell viability assay. It counts as cell-based, human. As to conditions: for relative viability (MTT): 5 μM compound, overnight, relative to vehicle control (0.5% DMSO). The procedure, abridged: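 THP-1 cells in 96-well plates were exposed to test compound at 5 μM for 18 h. MTT (0.5 mg/ml in assay media) was then added for 4–6 h. Cells were lysed overnight in 15% w/v SDS with 0.12% v/v 12N HCl. Absorbance was read at 570 nm against a 650 nm reference and expressed relative to vehicle (0.5% DMSO) wells.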
(In general: Tetrazolium assays rely on reduction of a dye to a coloured formazan, in cell work by metabolically active cells.)

Series [1] relates to murine bone marrow derived dendritic cells. It counts as cell-based, mouse. The settings on record: 5 μM compound in presence of IFN-α, compared to IFN-α alone.
A further series has as its system ISRE-bla THP-1 cells. The experiment in a line: ISRE-bla THP-1 FRET reporter assay for prolonged IFN-α induced ISRE activation. It counts as cell-based, human. For orientation: Reporter assays use an easily measured gene product as a stand-in for the process of interest.
Series [2] has as its system STAT1 phosphorylation in THP-1 cells. Kind of series: Immunoblot of STAT1 phosphorylation after IFN-α. It is filed as cell-based, human. As to conditions: 1 μM compound pre-treatment 12 h, then IFN-α.

Like-named read-outs stand apart in the source and are kept apart here.

As a reminder, the EC50 is the concentration that produces a half-maximal response.

As for `O=C(Cc1ccc(-c2ccc(OCCN3CCOCC3)cc2)cn1)NCc1ccccc1` [Compound 24, KX2–391], the “increase in gene expression for both ISG15 and ISG56” value in the series on human THP-1 cells was roughly 2 fold. Further, the “levels of IFN-α induced ISG15 protein” value in the series with ISG15 in THP-1 cells (1 μM compound with IFN-α) is “increased”. For the same compound, the “amounts of ISG15 protein without IFN-α” value in the series with ISG15 in THP-1 cells (compound alone) is given as “did not increase”. In addition, the “relative viability (MTT)” value in the series on THP-1 cells is “without significant toxicity”. Moreover, the “% relative viability, dose response cytotoxicity” value with THP-1 cells (absence of IFN-α, dose response starting with 50 μM) is greater than 75%. Besides, the results for the “mRNA expression of Isg56, Isg15, Ifi2712a, Irf7, Ifi16” value in series [1] and in series [1] (listed as KX2–391) were “significantly increased” and “increased”, respectively. For the same compound, in the series on ISRE-bla THP-1 cells (no IFN-α, even at higher concentrations of the compounds), the “FRET ratio in the absence of exogenous interferon” value was “no increase”. For the same compound, the EC50 with ISRE-bla THP-1 cells (read-out: relative EC50 (ISRE activity), with 100 U/mL IFN, 16 h) was determined as 1640 nM. Besides, in series [2] (30 minutes), the “level of p-STAT1 after 30 minutes” value is “elevated”. Moreover, the “level of p-STAT1 at 6 h post stimulation” value in series [2] (6 h) is given as “minimal residual effect”.
As to `O=C(/C=C/c1cccc(S(=O)(=O)Nc2ccccc2)c1)NO` [Compound 26, belinostat], the “relative viability (MTT)” value is on record as “toxic” with THP-1 cells (5 µM) and “relatively toxic” in the series with THP-1 cells (listed as Belinostat, 5 µM).

(Values after article PMC6697428 (SLAS discovery : advancing life sciences R & D, 2018).)
